Assay [1] concerns the target T1, α-glucosidase (Saccharomyces cerevisiae, UniProt P53341). Kind of assay: α-Glucosidase inhibitory assay in vitro. The format is biochemical. The conditions noted are these: for α-Glucosidase inhibitory activity (in words): up to the highest tested concentration.
In assay [2] the target is T1, α-glucosidase. The experiment in a line: Steady-state kinetic analysis of α-glucosidase inhibition. Format: biochemical. In short, it runs like this: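 Yeast α-glucosidase (final 0.025 U mL−1, in 75 mM phosphate buffer pH 7.4) premixed with test compound at several concentrations for 10 min at 37 °C. 4-NPGP (50–200 μM) added to start the reaction. 4-Nitrophenol followed at 405 nm every 30 s for 10 min, with initial velocity taken as ΔA per min. Analysed by Lineweaver–Burk plots. Ki came from secondary plots of slopes, and Ki′ from secondary plots of apparent 1/Vmax, against inhibitor concentration. Three independent experiments.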

T1 sequence (P53341 whole entry): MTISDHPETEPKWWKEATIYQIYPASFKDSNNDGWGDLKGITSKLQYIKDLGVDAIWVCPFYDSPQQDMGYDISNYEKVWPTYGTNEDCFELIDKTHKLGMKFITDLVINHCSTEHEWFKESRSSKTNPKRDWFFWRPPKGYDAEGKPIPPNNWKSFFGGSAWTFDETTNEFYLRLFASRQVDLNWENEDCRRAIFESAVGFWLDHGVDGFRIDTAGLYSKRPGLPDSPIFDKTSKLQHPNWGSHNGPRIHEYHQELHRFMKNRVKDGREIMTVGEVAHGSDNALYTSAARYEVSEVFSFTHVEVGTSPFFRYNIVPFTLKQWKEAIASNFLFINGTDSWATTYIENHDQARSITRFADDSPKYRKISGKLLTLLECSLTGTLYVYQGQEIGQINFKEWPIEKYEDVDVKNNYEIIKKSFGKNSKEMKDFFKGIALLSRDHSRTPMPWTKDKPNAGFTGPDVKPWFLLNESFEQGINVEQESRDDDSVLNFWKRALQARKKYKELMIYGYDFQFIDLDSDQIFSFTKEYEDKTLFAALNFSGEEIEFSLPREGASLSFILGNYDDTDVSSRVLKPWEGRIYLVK

Compound `Cc1coc2c1C(=O)C(=O)c1c-2ccc2c1CCCC2(C)C` [TS-IIA, tanshinone IIA] had an IC50 in assay [1] of more than 100 µM.
On to `Cc1coc2c1C(=O)C(=O)c1c-2ccc2c1CCCC2(C)CO` (stereo not shown) [TS-IIB, tanshinone IIB], for which, in assay [1], the IC50 is more than 100 µM and the “α-Glucosidase inhibitory activity (in words)” value is reported as “weak inhibitory activity”.
For `O=C(O)/C=C/c1ccc(O)c(O)c1` [CA, caffeic acid], the IC50 in assay [1] was more than 100 µM.
In assay [1], `O=C(/C=C/c1ccc(O)c(O)c1/C=C/c1ccc(O)c(O)c1)O[C@H](Cc1ccc(O)c(O)c1)C(=O)O` [SAA, salvianolic acid A] came in with an IC50 of 19.3 ± 0.89 µM. Also, the Ki in assay [2] amounted to 21.2 µM. Moreover, the Inhibition mode entry in assay [2] (with respect to substrate 4-NPGP (50–200 μM)) is “competitive inhibition”.
For the compound `C[C@H]1[C@H](C)CC[C@]2(C(=O)O)CC[C@]3(C)C(=CC[C@@H]4[C@@]5(C)CC[C@H](O)C(C)(C)[C@@H]5CC[C@]43C)[C@H]12` [UA, ursolic acid], the “α-Glucosidase inhibitory activity (in words)” value in assay [1] is listed as “weak inhibitory activity”.
For `C[C@H]1COC2=C1C(=O)C(=O)c1c2ccc2c1CCCC2(C)C` [CTS, cryptotanshinone], in assay [1], the IC50 is more than 100 µM.
With `O=C(/C=C/c1ccc(O)c(O)c1)O[C@H](Cc1ccc(O)c(O)c1)C(=O)O` [RA, rosmarinic acid], the IC50 in assay [1] is more than 200 µM.
On the same count and under the same terms, to `CC(C)C1=Cc2ccc3c(c2C(=O)C1=O)CCCC3(C)C` [MT, miltirone] belongs more than 100 µM.
On to `O=C(/C=C/c1ccc(O)c2c1[C@H](C(=O)O)[C@@H](c1ccc(O)c(O)c1)O2)O[C@H](Cc1ccc(O)c(O)c1)C(=O)O` [LA, lithospermic acid], for which, in assay [1], the IC50 was more than 100 µM and the “α-Glucosidase inhibitory activity (in words)” value is on record as “weak inhibitory effect”.

As usually defined, the IC50 is the concentration needed to halve the response being measured. A lower IC50 goes with greater potency in that assay. The term Ki denotes a measure of affinity in units of concentration, obtained from inhibition or displacement. A lower Ki goes with tighter binding.

The values are drawn from article PMC9082424 (RSC Advances, 2018).
